Published values collected from several papers.
Target: Alpha-glucosidase MAL12 (MAL12, Saccharomyces cerevisiae S288c, UniProt P53341)
Read-out: enzyme activity
Mode: inhibitor

For `CC1(C)CC(=O)C2=C(C1)n1c(=O)c3ccccc3c(=O)n1C2c1cn(-c2ccccc2)nc1-c1ccc(Br)cc1` (stereo not shown), the IC50 was 353 µM (absorbance).
With `C[C@H]1CN(C(=O)Nc2ccc(Cl)c(Cl)c2)CCN1c1ccnc(Nc2ccc(Cl)cc2)n1` the IC50 was 1.82 µM (absorbance; pH 6.9).
With `Cc1ccc(-c2nc3ncnn3c(-c3ccc(Br)cc3)c2N)cc1` the IC50 was 68.7 µM (absorbance).
`CC(=O)C1=C(C)n2c(=O)c3ccccc3c(=O)n2C1c1cn(-c2ccccc2)nc1-c1ccc([N+](=O)[O-])cc1` (stereo not shown) has an IC50 of 86.7 µM (absorbance).
For `CCCCCCCCCCCCCCCCCC(=O)OCC(C)(C)CC1=C(O)C(=O)c2ccccc2C1=O`, the IC50 was 25.7 µM.
With `COc1ccc(-c2nn(-c3ccccc3)cc2C2C3=C(CC(C)(C)CC3=O)n3c(=O)c4ccccc4c(=O)n32)cc1` (stereo not shown) the IC50 was 229 µM (absorbance).
The IC50 of `C[C@H]1CN(C(=O)Nc2ccc(C(F)(F)F)cc2)CCN1c1ccnc(Nc2ccc(Cl)c(Cl)c2)n1` is reported as 1.69 µM (absorbance; pH 6.9).
For `COc1ccc(-c2nc3ncnn3c(-c3cccs3)c2N)cc1`, the IC50 was 120 µM (absorbance).
With `CC(=O)C1=C(C)n2c(=O)c3ccccc3c(=O)n2C1c1cn(-c2ccccc2)nc1-c1ccc(C)cc1` (stereo not shown) the IC50 was 167 µM (absorbance).
`C[C@H]1CN(C(=O)Nc2ccc(C(F)(F)F)cc2)CCN1c1ccnc(Nc2ccc(C(F)(F)F)cc2)n1` gave an IC50 of 2.63 µM (absorbance; pH 6.9).
The IC50 of `COc1cc(O)c2c(c1)oc(=O)c1c3cc(O)c(O)cc3oc21` is reported as 39.1 µM (absorbance).
`CC1(C)CC(=O)C2=C(C1)n1c(=O)c3ccccc3c(=O)n1C2c1cn(-c2ccccc2)nc1-c1ccc(Cl)cc1` (stereo not shown) gave an IC50 of 209 µM (absorbance).
`C[C@H]1CN(C(=O)Nc2ccc(C(F)(F)F)cc2)CCN1c1ccnc(Nc2ccccc2O)n1` has an IC50 of 5.13 µM (absorbance; pH 6.9).
`CCCCCCCCCCCC(=O)OCC(C)(C)CC1=C(O)C(=O)c2ccccc2C1=O` has an IC50 of 2.6 µM.
With `C[C@H]1CN(C(=O)Nc2ccc(C(F)(F)F)cc2)CCN1c1ccnc(Nc2ccc(Cl)c(OCc3ccccc3)c2)n1` the IC50 was 1.5 µM (absorbance; pH 6.9).
With `Cc1ccc(-c2nc3ncnn3c(-c3ccc(Cl)cc3)c2N)cc1` the IC50 was 54.6 µM (absorbance).
